Assay results published in ChEMBL document CHEMBL1158723, “Daucane sesquiterpenes from Ferula hermonis” (2005).

Legend:
Format in all cases: functional
MCF7 [1] = test: Estrogenic effect in human MCF7 cells assessed as stimulation of cell proliferation at 0.1 ug/ml relative to control by [3H]hypoxanthine incorporation assay
How it was run: (§1)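 MCF-7 cells were grown to confluence in DMEM with 10% FBS, trypsinized, and viable cells (Trypan blue) seeded at 10 000/well in phenol red-free medium. After overnight attachment, tamoxifen (2 μM) was added for 24 h. Cells were washed with Ca/Mg-free PBS, then exposed to test agents for 1 day. Triplicates; % proliferation scaled with no-compound as 0% and β-estradiol 10 nM as 100%; Dunnett's test.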

MCF7 [2] = test: Estrogenic effect in human MCF7 cells assessed as stimulation of cell proliferation at 1 ug/ml relative to control by [3H]hypoxanthine incorporation assay; how it was run: as §1
MCF7 [3] = test: Estrogenic effect in human MCF7 cells assessed as stimulation of cell proliferation at 10 ug/ml relative to control by [3H]hypoxanthine incorporation assay; how it was run: as §1
MCF7 [4] = test: Estrogenic effect in human MCF7 cells assessed as stimulation of cell proliferation at 0.1 nM relative to control by [3H]hypoxanthine incorporation assay
How it was run: as §1, with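 “day. [3H]-hypoxanthine (9.25 kBq/well) was added for 12 h.” for “day.”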

MCF7 [5] = test: Estrogenic effect in human MCF7 cells assessed as stimulation of cell proliferation at 10 nM relative to control by [3H]hypoxanthine incorporation assay
How it was run: as §1, with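 “day. [3H]-hypoxanthine (9.25 kBq/well) was added for 12 h.” for “day.”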

MCF7 [6] = test: Estrogenic effect in human MCF7 cells assessed as stimulation of cell proliferation at 1 nM relative to control by [3H]hypoxanthine incorporation assay
How it was run: as §1, with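 “day. [3H]-hypoxanthine (9.25 kBq/well) was added for 12 h.” for “day.”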

## CC1=CC(=O)[C@@H]2[C@@](C)(CC1)CC[C@@]2(O)C(C)C
MCF7 [1]
  Activity: 308.2%
MCF7 [2]
  Activity: 97.5%
MCF7 [3]
  Activity: 181.4%

## C/C=C(/C)C(=O)O[C@@]1(C)CCC2=C(C(C)C)[C@@H](OCC)C[C@]2(C)CC1=O
MCF7 [1]
  Activity: 223.9%
MCF7 [2]
  Activity: 321.4%
MCF7 [3]
  Activity: 974.4%

## CC1=CC(=O)[C@@H]2[C@](C)(CC[C@@]2(O)C(C)C)CC1=O
MCF7 [1]
  Activity: 5.9%
MCF7 [2]
  Activity: -26.5%
MCF7 [3]
  Activity: -285.7%

## C[C@]12CC[C@@H]3c4ccc(O)cc4CC[C@H]3[C@@H]1CC[C@@H]2O [ESTRADIOL]
MCF7 [4]
  Activity: 74.6%
MCF7 [5]
  Activity: 100%
MCF7 [6]
  Activity: 130.3%

## O=c1c(-c2ccc(O)cc2)coc2cc(O)cc(O)c12 [GENISTEIN]
MCF7 [1]
  Activity: -72.4%
MCF7 [2]
  Activity: 114.8%
MCF7 [3]
  Activity: -76.7%
